From article PMC3777270 (Biomaterials, 2010)

Tested on: S. aureus strain MZ100
Assay: In vitro S. aureus biofilm formation on coated Ti slides
Format: cell-based, Staphylococcus aureus
Conditions: 5 h exposure to S. aureus, 0.1% crystal violet; for macroscopic appearance of crystal violet stained wells: digital photographs; for cell attachment in phase-contrast micrographs: 630×
Procedure, shortened: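 Wells were formed on 20 nm Ti-coated glass slides with adhesive silicone isolators. PEGylated mono-, di- or tetravalent Ti-binding peptide coatings (500 μL) were applied in triplicate, held 2 h at RT and washed twice with PBS; uncoated Ti was included. Overnight TSB culture was diluted to ~5 × 10^7 CFU/mL in TSB + 0.2% glucose, then 5 h at 37 °C in a humidified chamber.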

| Substance | macroscopic appearance of crystal violet stained wells | cell attachment in phase-contrast micrographs |
| --- | --- | --- |
| (SKHKGGKHKGGKHKG)2K)2KSSGK(Biotin) –GGC–PEG [TBP4–PEG] | remained largely clear with small, disperse patches of staining | significantly fewer adhered bacteria |
| (SKHKGGKHKGGKHKG)2KSSGK(Biotin) –GGC–PEG [TBP2–PEG] | thick, dense biofilm | slight decrease in cell density |
| SKHKGGKHKGGKHKGSSGK(Biotin) –GGC–PEG [TBP1–PEG] | thick, dense biofilm | substantial cell attachment |
